Experimental data published in ChEMBL document CHEMBL4382240, “Discovery of novel 2,5-dihydroxyterephthalamide derivatives as multifunctional agents for the treatment of Alzheimer's disease” (Bioorg Med Chem, 2018).
Activity calls are given as the source filed them. No cut-off for these calls is given here.

Legend:
Acetylcholinesterase [1] = molecular target: T1, Acetylcholinesterase (Rattus norvegicus, UniProt P37136); test: Inhibition of rat AChE
T1 sequence (P37136 whole entry): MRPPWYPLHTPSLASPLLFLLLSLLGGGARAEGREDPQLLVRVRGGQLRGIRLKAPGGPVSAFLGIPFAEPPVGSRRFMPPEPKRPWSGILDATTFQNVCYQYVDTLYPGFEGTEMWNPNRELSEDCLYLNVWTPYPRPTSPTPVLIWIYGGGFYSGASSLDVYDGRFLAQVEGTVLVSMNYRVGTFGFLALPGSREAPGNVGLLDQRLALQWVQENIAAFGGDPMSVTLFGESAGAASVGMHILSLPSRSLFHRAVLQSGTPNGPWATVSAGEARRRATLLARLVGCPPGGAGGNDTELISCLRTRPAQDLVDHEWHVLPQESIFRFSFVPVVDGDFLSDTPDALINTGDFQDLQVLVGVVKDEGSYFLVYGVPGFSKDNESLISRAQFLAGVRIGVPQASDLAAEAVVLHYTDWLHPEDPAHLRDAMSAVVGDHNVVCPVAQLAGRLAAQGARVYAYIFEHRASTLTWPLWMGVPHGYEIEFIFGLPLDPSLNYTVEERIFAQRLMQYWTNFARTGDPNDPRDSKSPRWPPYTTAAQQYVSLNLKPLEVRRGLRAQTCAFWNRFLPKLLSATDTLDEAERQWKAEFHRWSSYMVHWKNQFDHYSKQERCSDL
Procedure, shortened: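 Ellman assay using 5% rat cortex homogenate, preincubated 5 min with iso-OMPA (4.0 mmol/L) to block BuChE. Acetylthiocholine iodide (1 mmol/L) with inhibitor dilutions in phosphate buffer ([…], pH 7.40), incubated 15 min at 37 °C. Stopped with 0.2% DTNB, absorbance read at 405 nm. IC50 as mean of three independent experiments, each in triplicate.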

[2] = Antioxidant activity assessed as trolox equivalent of APPH-induced radical scavenging activity at 5 uM preincubated for 15 mins followed by AAPH addition measured every minute for 90 mins by ORAC fluorescein assay; format: functional
Procedure, shortened: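 ORAC-FL in 75 mM phosphate buffer, pH 7.4. Fluorescein (150 nM final) and sample (tested at 1–10 µM) incubated 15 min at 37 °C. AAPH (12 mM final) then added, and fluorescence (ex 485/em 535 nm) read every minute for 90 min. Trolox standard 1–8 µM; result expressed as µM Trolox equivalent per µM compound. Duplicate wells; three independent experiments.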

[3] = Anti-inflammatory activity in […] cells assessed as inhibition of LPS-stimulated NO release at 2.5 uM preincubated for 30 mins followed by LPS stimulation and measured after 24 hrs by Griess reagent based assay relative to control; format: functional; conditions: BV-2
Procedure, shortened: (§1)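 BV-2 cells cultured 24 h in DMEM (10% FBS, glutamine, pyruvate, pen/strep) at 37 °C, 5% CO2. Compound (DMSO stock diluted in PBS) added 30 min before LPS (1.0 µg/mL), then 24 h. Nitrite in supernatant measured by Griess reagent for 10 min at room temperature, A540, against a NaNO2 standard curve. Triplicate wells; mean ± SD of three independent experiments.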

[4] = Anti-inflammatory activity in […] cells assessed as inhibition of LPS-stimulated NO release at 10 uM preincubated for 30 mins followed by LPS stimulation and measured after 24 hrs by Griess reagent based assay relative to control; format: functional; conditions: BV-2; procedure, shortened: as §1
[5] = Disaggregation of Cu2+ induced preformed fibrils of human amyloid beta (1 to 42) at 25 uM after 24 hrs by Thioflavin T based fluorometric assay relative to control
Procedure, shortened: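 Aβ1-42 (25 µM) with Cu2+ (25 µM) in HEPES buffer pre-aggregated 24 h at 37 °C. Compound (25 µM) then added for a further 24 h at 37 °C. Fibril content measured by ThT fluorescence (glycine-NaOH, pH 8.5). Triplicate; three independent experiments.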

[6] = Effect on TNFalpha release in […] cells up to 10 uM after 24 hrs by ELISA; format: ADME, cell-based
Procedure, shortened: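 BV-2 cells exposed to compound up to 10 µM with no added LPS. TNF-α in the medium measured by ELISA. Mean ± SD of three independent experiments.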

[7] = Anti-inflammatory activity in […] cells assessed as inhibition of LPS-stimulated TNFalpha release at 2.5 uM preincubated for 30 mins followed by LPS stimulation and measured after 24 hrs by ELISA relative to control; format: functional; conditions: BV-2
Procedure, shortened: (§2)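 Confluent BV-2 cells in DMEM preincubated 30 min with compound, tested over 0.5–10 µM, then stimulated with LPS (1.0 µg/mL) for 24 h. Released TNF-α measured by ELISA following kit instructions. Triplicate wells; mean ± SD of three independent experiments.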

[8] = Cytotoxicity against […] cells assessed as decrease in cell viability up to 10 uM preincubated for 30 mins followed by LPS stimulation and measured after 24 hrs by MTT assay; format: cell-based
Procedure, shortened: (§3)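 BV-2 cells grown 24 h, then treated with compound (0.5, 2.5, 10.0 µM) for 30 min, with or without LPS (1.0 µg/mL), for a further 24 h. MTT (5 mg/mL) added for 4 h, formazan dissolved in DMSO, A490 read. Viability given as percent of untreated cells. Triplicate wells; three independent experiments.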

Homo sapiens [9] = organism: Homo sapiens; test: Anti-inflammatory activity in […] cells assessed as inhibition of LPS-stimulated NO release preincubated for 30 mins followed by LPS stimulation and measured after 24 hrs by Griess reagent based assay; format: functional, cell-based
[10] = molecular target: T2, Amyloid-beta precursor protein (Homo sapiens, UniProt P05067); test: Inhibition of human amyloid beta (1 to 42) self-induced aggregation after 24 hrs by Thioflavin T based fluorometric assay
Procedure, shortened: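 Self-induced Aβ1-42 aggregation (25 µM peptide) in phosphate buffer, pH 7.4, for 24 h at 37 °C with varying compound concentrations. Aggregation read by ThT fluorescence (5 µM ThT, glycine-NaOH pH 8.5).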

Homo sapiens [11] = organism: Homo sapiens; test: Anti-inflammatory activity in […] cells assessed as inhibition of LPS-stimulated TNFalpha release preincubated for 30 mins followed by LPS stimulation and measured after 24 hrs by ELISA; format: functional, cell-based; procedure, shortened: as §2
[12] = Anti-inflammatory activity in […] cells assessed as inhibition of LPS-stimulated TNFalpha release at 10 uM preincubated for 30 mins followed by LPS stimulation and measured after 24 hrs by ELISA relative to control; format: functional; conditions: BV-2; procedure, shortened: as §2
[13] = Inhibition of Cu2+ induced human amyloid beta (1 to 42) aggregation at 25 uM after 24 hrs by Thioflavin T based fluorometric assay relative to control
Procedure, shortened: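 Aβ1-42 (25 µM) and Cu2+ (25 µM) in HEPES buffer (20 mM, pH 6.6, 150 mM NaCl), with or without compound (25 µM final), incubated 24 h at 37 °C. ThT (5 µM) in glycine-NaOH, pH 8.5, added and fluorescence read. Triplicate; three independent experiments.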

Homo sapiens [14] = organism: Homo sapiens; test: Anti-inflammatory activity in […] cells assessed as inhibition of LPS-stimulated TNFalpha release at 0.5 uM preincubated for 30 mins followed by LPS stimulation and measured after 24 hrs by ELISA; format: functional, cell-based; procedure, shortened: as §2
Acetylcholinesterase [15] = molecular target: Acetylcholinesterase (Electrophorus electricus, UniProt O42275); test: Inhibition of electric eel AChE using acetylthiocholine iodide as substrate after 15 mins by Ellman's method
[16] = Effect on NO release in […] cells up to 10 uM after 24 hrs by Griess reagent based assay; format: ADME, cell-based
Procedure, shortened: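 BV-2 cells in DMEM treated with compound alone, without LPS, up to 10 µM. Nitrite in culture supernatant measured by Griess reagent (A540) against a NaNO2 standard curve. Mean ± SD of three independent experiments.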

Butyrylcholinesterase = Butyrylcholinesterase (Rattus norvegicus, UniProt Q9JKC1); test: Inhibition of rat serum BuChE using butyrylthiocholine iodide as substrate after 15 mins by Ellman's method; format: ADME
[17] = molecular target: T2, Amyloid-beta precursor protein; test: Inhibition of human amyloid beta (1 to 42) self-induced aggregation at 25 uM after 24 hrs by Thioflavin T based fluorometric assay relative to control
Procedure, shortened: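 Aβ1-42 (25 µM final) incubated with compound (25 µM final) in 50 mM phosphate buffer, pH 7.4, for 24 h at 37 °C under a sealing film. ThT (5 µM) in 50 mM glycine-NaOH, pH 8.5, then added and fluorescence measured. Triplicate; mean ± SD of three independent experiments.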

Acetylcholinesterase [18] = molecular target: T1, Acetylcholinesterase; test: Inhibition of rat cortex AChE using acetylthiocholine iodide as substrate after 15 mins by Ellman's method
[19] = Cytotoxicity against […] cells assessed as decrease in cell viability up to 10 uM measured after 24 hrs by MTT assay; format: cell-based; procedure, shortened: as §3
[20] = molecular target: T2, Amyloid-beta precursor protein; test: Disaggregation of self-induced preformed fibrils of human amyloid beta (1 to 42) at 25 uM after 24 hrs by Thioflavin T based fluorometric assay relative to control
Procedure, shortened: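 Aβ1-42 diluted in HEPES buffer (20 mM, pH 6.6, 150 mM NaCl) and pre-aggregated 24 h at 37 °C. Compound (25 µM) then added for another 24 h at 37 °C on a sealed plate. Remaining fibrils read by ThT fluorescence in glycine-NaOH, pH 8.5. Triplicate; three independent experiments.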

[21] = Effective permeability of the compound in PBS/EtOH at 100 ug/ml after 18 hrs by PAMPA; format: ADME; conditions: read-out: Peff
Acetylcholinesterase [22] = molecular target: Acetylcholinesterase (Homo sapiens, UniProt P22303); test: Inhibition of acetylcholinesterase (unknown origin)
Chain of Acetylcholinesterase (Homo sapiens, UniProt P22303) (P22303 whole entry): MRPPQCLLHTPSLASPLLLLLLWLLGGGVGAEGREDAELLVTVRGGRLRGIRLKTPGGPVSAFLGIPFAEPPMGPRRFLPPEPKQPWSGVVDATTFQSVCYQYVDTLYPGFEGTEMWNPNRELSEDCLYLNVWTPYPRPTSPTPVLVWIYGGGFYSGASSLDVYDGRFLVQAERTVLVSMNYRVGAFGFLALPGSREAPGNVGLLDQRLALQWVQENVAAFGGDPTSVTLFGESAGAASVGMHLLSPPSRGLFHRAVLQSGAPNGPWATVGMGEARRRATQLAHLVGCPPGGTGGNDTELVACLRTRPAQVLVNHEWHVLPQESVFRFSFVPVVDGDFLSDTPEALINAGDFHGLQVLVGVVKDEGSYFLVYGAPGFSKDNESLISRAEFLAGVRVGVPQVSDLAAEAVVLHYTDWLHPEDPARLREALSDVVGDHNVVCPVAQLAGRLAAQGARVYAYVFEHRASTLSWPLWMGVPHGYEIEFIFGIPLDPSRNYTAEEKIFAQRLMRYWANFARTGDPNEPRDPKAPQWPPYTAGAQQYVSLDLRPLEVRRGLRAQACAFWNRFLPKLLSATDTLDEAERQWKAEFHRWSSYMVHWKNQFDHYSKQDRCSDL

T2 sequence (P05067 whole entry): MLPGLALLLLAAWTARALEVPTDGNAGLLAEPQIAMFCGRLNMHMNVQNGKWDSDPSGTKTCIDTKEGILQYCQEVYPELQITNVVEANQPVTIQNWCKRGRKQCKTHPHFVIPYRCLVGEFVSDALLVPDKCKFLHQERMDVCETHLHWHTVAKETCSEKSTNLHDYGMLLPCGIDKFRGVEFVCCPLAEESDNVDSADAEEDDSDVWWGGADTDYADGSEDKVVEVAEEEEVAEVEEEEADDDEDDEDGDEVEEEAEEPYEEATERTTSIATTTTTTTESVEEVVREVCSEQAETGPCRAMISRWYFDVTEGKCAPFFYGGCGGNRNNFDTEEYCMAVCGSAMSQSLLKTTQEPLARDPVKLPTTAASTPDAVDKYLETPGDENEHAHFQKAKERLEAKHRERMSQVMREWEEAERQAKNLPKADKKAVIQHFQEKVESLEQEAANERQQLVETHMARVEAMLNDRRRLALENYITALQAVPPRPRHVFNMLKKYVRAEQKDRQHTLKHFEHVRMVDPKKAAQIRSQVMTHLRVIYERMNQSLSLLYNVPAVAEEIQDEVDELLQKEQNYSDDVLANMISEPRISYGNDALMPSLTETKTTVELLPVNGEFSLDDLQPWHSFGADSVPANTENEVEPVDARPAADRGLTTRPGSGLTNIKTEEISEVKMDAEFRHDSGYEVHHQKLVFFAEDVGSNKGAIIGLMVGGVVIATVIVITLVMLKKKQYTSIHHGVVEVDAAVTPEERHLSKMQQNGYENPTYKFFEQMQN
Chain of Acetylcholinesterase (Electrophorus electricus, UniProt O42275) (O42275 whole entry): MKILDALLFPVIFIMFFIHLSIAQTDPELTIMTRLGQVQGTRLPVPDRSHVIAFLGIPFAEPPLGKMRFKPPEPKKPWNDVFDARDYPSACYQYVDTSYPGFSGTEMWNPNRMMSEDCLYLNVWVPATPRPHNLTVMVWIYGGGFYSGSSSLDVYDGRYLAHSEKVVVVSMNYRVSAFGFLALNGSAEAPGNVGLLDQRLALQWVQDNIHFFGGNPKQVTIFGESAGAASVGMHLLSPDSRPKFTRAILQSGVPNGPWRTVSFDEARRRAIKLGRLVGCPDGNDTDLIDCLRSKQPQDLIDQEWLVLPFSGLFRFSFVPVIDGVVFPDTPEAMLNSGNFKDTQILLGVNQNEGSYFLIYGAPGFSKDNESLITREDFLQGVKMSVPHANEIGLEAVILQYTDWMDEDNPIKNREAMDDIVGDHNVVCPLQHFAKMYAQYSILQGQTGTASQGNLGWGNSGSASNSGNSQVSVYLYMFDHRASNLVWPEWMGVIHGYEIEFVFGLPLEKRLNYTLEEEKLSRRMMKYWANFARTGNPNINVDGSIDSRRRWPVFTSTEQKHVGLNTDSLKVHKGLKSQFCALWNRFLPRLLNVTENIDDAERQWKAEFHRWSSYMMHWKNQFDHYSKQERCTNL
Chain of Butyrylcholinesterase (Q9JKC1 whole entry): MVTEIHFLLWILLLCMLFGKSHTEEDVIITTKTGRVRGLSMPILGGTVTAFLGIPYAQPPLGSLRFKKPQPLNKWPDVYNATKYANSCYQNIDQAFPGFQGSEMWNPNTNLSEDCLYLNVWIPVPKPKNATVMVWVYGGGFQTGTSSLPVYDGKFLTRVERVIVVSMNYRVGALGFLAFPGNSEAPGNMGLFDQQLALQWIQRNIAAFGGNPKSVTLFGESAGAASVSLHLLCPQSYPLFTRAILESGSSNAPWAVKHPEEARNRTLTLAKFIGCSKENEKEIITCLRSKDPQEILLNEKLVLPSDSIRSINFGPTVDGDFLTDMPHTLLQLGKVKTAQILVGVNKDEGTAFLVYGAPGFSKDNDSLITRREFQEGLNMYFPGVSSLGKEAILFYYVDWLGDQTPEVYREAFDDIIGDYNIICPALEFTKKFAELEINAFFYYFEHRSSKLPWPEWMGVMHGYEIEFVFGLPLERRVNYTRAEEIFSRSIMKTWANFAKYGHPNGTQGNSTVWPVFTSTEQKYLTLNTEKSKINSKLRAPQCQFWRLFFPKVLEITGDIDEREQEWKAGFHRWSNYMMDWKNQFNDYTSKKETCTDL

| SMILES | Activity [2] [equiv] | inhibition at 2.5 µM [3] [%] | inhibition at 10 µM [4] [%] | Activity [5] [%] | Activity [6] | inhibition at 2.5 µM [7] [%] | Activity [8] | inhibition (Homo sapiens [9]) | IC50 [10] [µM] | inhibition (Homo sapiens [11]) | inhibition at 10 µM [12] [%] | inhibition [13] [%] | inhibition (Homo sapiens [14]) | IC50 (Acetylcholinesterase [15]) [µM] | Activity [16] | IC50 (Butyrylcholinesterase) [µM] | inhibition [17] [%] | IC50 (Acetylcholinesterase [18]) [nM] | Activity [19] | Activity [20] [%] | also measured |
| --- | --- | --- | --- | --- | --- | --- | --- | --- | --- | --- | --- | --- | --- | --- | --- | --- | --- | --- | --- | --- | --- |
| CCN(CCCCCCNC1=CC(=O)C(NCCCCCCN(CC)Cc2ccccc2OC)=CC1=O)Cc1ccccc1OC [MEMOQUIN] | 0.77 | – | – | – | – | – | – | – | – | – | – | – | – | – | – | – | – | – | – | – | IC50 (Acetylcholinesterase [1]): 1.55 nM |
| COc1ccccc1CN(C)CCCCNC(=O)c1cc(O)c(C(=O)NCCCCN(C)Cc2ccccc2OC)cc1O | 0.64 | 36.7 | 57.5 | 76.3 | Non-Toxic | 32.9 | Non-Toxic | Dose-dependent effect | 3.45 | Dose-dependent effect | 59.4 | 65.4 | inactive | 5.87 | Non-Toxic | 19.2 | 98.6 | 7370 | Non-Toxic | 80.3 | – |
| CCN(CCCCCCNC(=O)c1cc(O)c(C(=O)NCCCCCCN(CC)Cc2ccccc2OC)cc1O)Cc1ccccc1OC | 1.43 | 33.3 | 63.3 | 85.3 | Non-Toxic | 20.6 | Non-Toxic | Dose-dependent effect | 3.31 | Dose-dependent effect | 50.6 | 89.9 | inactive | 6.75 | Non-Toxic | > 100 | 99.6 | 1680 | Non-Toxic | 83.8 | Papp at 18 h, 100 ug/ml [21]: 5.54 ×10⁻⁶ cm/s |
| O=C(O)c1ccccc1O [SALICYLIC ACID] | – | – | – | – | – | – | – | – | – | – | – | – | – | – | – | – | – | – | – | – | IC50 (Acetylcholinesterase [22]): 346 µM |
| CCN(CCCNC(=O)c1cc(O)c(C(=O)NCCCN(CC)Cc2ccccc2OC)cc1O)Cc1ccccc1OC | 1.1 | 35 | 50.8 | 73.1 | Non-Toxic | 28.2 | Non-Toxic | Dose-dependent effect | 2.41 | Dose-dependent effect | 41.1 | 88.8 | inactive | 11.4 | Non-Toxic | > 100 | 98.2 | 670 | Non-Toxic | 77.3 | Papp at 18 h, 100 ug/ml [21]: 4.23 ×10⁻⁶ cm/s |
